Experimental data as given in ChEMBL document CHEMBL1137670, “First occurrence of an IMP metallo-beta-lactamase in Aeromonas caviae: IMP-19 in an isolate from France” (2007).
In brackets after ≈: the same amount, converted by molar mass.

Legend:
Assay type in all cases: functional
Aeromonas caviae [1] = assay: Antimicrobial activity against Aeromonas caviae A324R by disk diffusion method
Procedure, shortened: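 Disk diffusion per CLSI criteria, read as inhibition zone diameter in mm.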

Escherichia coli [2] = assay: Antimicrobial activity against Escherichia coli DH5alpha expressing pJDB2 containing Aeromonas caviae A324R metallo-beta-lactamase gene by broth dilution method
Procedure, shortened: (§1)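 Beta-lactam MICs by standard broth dilution per CLSI criteria. Recombinant DH5alpha(pIP19) carries blaIMP-19 subcloned into pK18, selected on kanamycin 30 µg/ml plus ceftazidime 4 µg/ml. DH5alpha(pJDB2) carries the 35 kb native plasmid extracted by alkaline lysis.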

Aeromonas caviae [3] = assay: Antimicrobial activity against Aeromonas caviae A324R expressing metallo-beta-lactamase IMP-19 by broth dilution method; procedure, shortened: as §1
Escherichia coli [4] = assay: Antimicrobial activity against Escherichia coli DH5alpha expressing pIP19 containing Aeromonas caviae A324R metallo-beta-lactamase blaIMP-19 gene by broth dilution method; procedure, shortened: as §1
Escherichia coli [5] = assay: Antimicrobial activity against Escherichia coli DH5alpha by broth dilution method; procedure, shortened: as §1

Row | SMILES | diameter of the inhibition zone (DIZ) (Aeromonas caviae [1]) | MIC (Escherichia coli [2]) | MIC (Aeromonas caviae [3]) | MIC (Escherichia coli [4]) | MIC (Escherichia coli [5])
1 | C[C@@H](O)[C@H]1C(=O)N2C(C(=O)O)=C(SCCNC=N)C[C@H]12 [IMIPENEM ANHYDROUS] | 27 mm | 0.25 µg/mL (≈ 0.835 µM) | 8 µg/mL (≈ 26.7 µM) | 0.25 µg/mL (≈ 0.835 µM) | –
2 | CC(C)(O/N=C(\C(=O)N[C@@H]1C(=O)N2C(C(=O)[O-])=C(C[n+]3ccccc3)CS[C@H]12)c1csc(N)n1)C(=O)O [CEFTAZIDIME] | – | 128 µg/mL (≈ 234 µM) | 1020 µg/mL (≈ 1870 µM) | 512 µg/mL (≈ 937 µM) | 4 µg/mL (≈ 7.32 µM)
3 | C[C@@H](O)[C@H]1C(=O)N2C(C(=O)O)=C(S[C@@H]3CN[C@H](C(=O)N(C)C)C3)[C@H](C)[C@H]12 [MEROPENEM] | – | 256 µg/mL (≈ 668 µM) | 1020 µg/mL (≈ 2670 µM) | 512 µg/mL (≈ 1340 µM) | ≤ 1 µg/mL
4 | C[C@]1(Cn2ccnn2)[C@H](C(=O)O)N2C(=O)C[C@H]2S1(=O)=O [TAZOBACTAM] | – | 0.5 µg/mL (≈ 1.67 µM) | 1 µg/mL (≈ 3.33 µM) | 0.5 µg/mL (≈ 1.67 µM) | ≤ 0.25 µg/mL
5 | Cc1nnc(SCC2=C(C(=O)O)N3C(=O)[C@@H](NC(=O)Cn4cnnn4)[C@H]3SC2)s1 [CEFAZOLIN] | – | 256 µg/mL (≈ 563 µM) | 1020 µg/mL (≈ 2250 µM) | 256 µg/mL (≈ 563 µM) | ≤ 1 µg/mL
6 | O=C(O)[C@H]1/C(=C/CO)O[C@@H]2CC(=O)N21 [CLAVULANIC ACID] | – | 4 µg/mL (≈ 20.1 µM) | 16 µg/mL (≈ 80.3 µM) | 8 µg/mL (≈ 40.2 µM) | 0.5 µg/mL (≈ 2.51 µM)
7 | C[C@H]1[C@H](NC(=O)/C(=N\OC(C)(C)C(=O)O)c2csc(N)n2)C(=O)N1S(=O)(=O)O [AZTREONAM] | 24 mm | 256 µg/mL (≈ 588 µM) | 512 µg/mL (≈ 1180 µM) | 256 µg/mL (≈ 588 µM) | –
8 | CO[C@@]1(NC(=O)Cc2cccs2)C(=O)N2C(C(=O)O)=C(COC(N)=O)CS[C@@H]21 [CEFOXITIN] | – | 256 µg/mL (≈ 599 µM) | 512 µg/mL (≈ 1200 µM) | 512 µg/mL (≈ 1200 µM) | 2 µg/mL (≈ 4.68 µM)
9 | CC1(C)S[C@@H]2[C@H](NC(=O)[C@H](C(=O)O)c3ccsc3)C(=O)N2[C@H]1C(=O)O [TICARCILLIN] | – | 512 µg/mL (≈ 1330 µM) | 2050 µg/mL (≈ 5330 µM) | 1020 µg/mL (≈ 2660 µM) | 4 µg/mL (≈ 10.4 µM)
10 | CCN1CCN(C(=O)N[C@@H](C(=O)N[C@@H]2C(=O)N3[C@@H]2SC(C)(C)[C@@H]3C(=O)O)c2ccccc2)C(=O)C1=O [PIPERACILLIN] | – | 8 µg/mL (≈ 15.5 µM) | 256 µg/mL (≈ 495 µM) | 2 µg/mL (≈ 3.86 µM) | 1 µg/mL (≈ 1.93 µM)
